ChEMBL document CHEMBL1137570, “3-substituted 7-phenyl-pyrroloquinolinones show potent cytotoxic activity in human cancer cell lines” (J Med Chem, 2007)

Legend:
[1] = tested on: HeLa; experiment: Cytotoxicity against human HeLa cells after 72 hrs by MTT assay; format: functional, cell-based
In short: (§1)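 MTT assay. Cells seeded at 7 × 10³ per well; after 24 h, exponentially growing cells were exposed to compound (final 0.005–100 µM) for 72 h. MTT was added for 4 h, then 10% SDS in 0.01 N HCl for 18 h at 37 °C. Absorbance read at 550 nm; survival given as % of untreated cells. IC50 from 6-8 replicate wells, ≥2 independent experiments.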

[2] = tested on: OE33; experiment: Cytotoxicity against human OE33 cells after 72 hrs by MTT assay; format: functional, cell-based; settings: OE33, 72 h; in short: as §1
[3] = tested on: A549; experiment: Cytotoxicity against human A549 cells after 72 hrs by MTT assay; format: functional, cell-based; settings: A549, 72 h
In short: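 MTT assay. Cells seeded at 7 × 10³ per well; after 24 h, exponentially growing cells were exposed to compound (final 0.005–100 µM) for 72 h. MTT was added for 4 h, then 10% SDS in 0.01 N HCl for 18 h at 37 °C. Absorbance read at 550 nm; survival given as % of untreated cells.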

[4] = Cytotoxicity against human H295R cells after 72 hrs by MTT assay; format: functional, cell-based; settings: NCI-H295R; in short: as §1
[5] = tested on: OVCAR-3; experiment: Cytotoxicity against human Ovcar3 cells after 72 hrs by MTT assay; format: functional, cell-based; settings: OVCAR-3, 72 h; in short: as §1
[6] = tested on: ARO; experiment: Cytotoxicity against human Aro cells after 72 hrs by MTT assay; format: functional, cell-based; in short: as §1
[7] = tested on: A549; experiment: Cell cycle arrest in human A549 cells assessed as accumulation at S phase at 1 uM after 24 hrs; format: functional
In short: (§2)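 A549 cells grown 24 h in drug-free medium or with compound at 0.1 or 1 µM. Cells were trypsinized, washed twice in PBS, fixed in cold 70% ethanol (30 min, -20 °C), then washed in citrate phosphate buffer and PBS. RNase (100 µg/mL) for 30 min at 37 °C, then propidium iodide (100 µg/mL) for 30 min at room temperature. Flow cytometry at 488/525 nm, ≥15 000 events, 3-4 repeats.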

[8] = tested on: PT-45; experiment: Cytotoxicity against human PT45 cells after 72 hrs by MTT assay; format: functional, cell-based; settings: PT-45, 72 h; in short: as §1
[9] = tested on: HT-29; experiment: Cytotoxicity against human HT29 cells after 72 hrs by MTT assay; format: functional, cell-based; settings: HT-29, 72 h; in short: as §1
[10] = tested on: A549; experiment: Cell cycle arrest in human A549 cells assessed as accumulation at G2/M phase at 1 uM after 24 hrs; format: functional; in short: as §2
[11] = tested on: A549; experiment: Cell cycle arrest in human A549 cells assessed as accumulation at G1 phase at 1 uM after 24 hrs; format: functional; in short: as §2
[12] = tested on: OE19; experiment: Cytotoxicity against human OE19 cells after 72 hrs by MTT assay; format: functional, cell-based; settings: OE19, 72 h; in short: as §1
[13] = tested on: A549; experiment: Cell cycle arrest in human A549 cells assessed as accumulation at sub Go phase at 1 uM after 24 hrs; format: functional
[14] = tested on: MCF7; experiment: Cytotoxicity against human MCF7 cells after 72 hrs by MTT assay; format: functional, cell-based; settings: MCF7, 72 h; in short: as §1
[15] = tested on: HepG2; experiment: Cytotoxicity against human HepG2 cells after 72 hrs by MTT assay; format: functional, cell-based; settings: HepG2, 72 h; in short: as §1
[16] = Cytotoxicity againat taxol-resistant human A549T24 cells after 72 hrs by MTT assay; format: functional, cell-based; settings: A549, 72 h
[17] = tested on: A549; experiment: Cell cycle arrest in human A549 cells assessed as accumulation at G2/M phase at 0.1 uM after 24 hrs; format: functional; in short: as §2
[18] = tested on: A549; experiment: Cell cycle arrest in human A549 cells assessed as accumulation at sub Go phase at 0.1 uM after 24 hrs; format: functional
[19] = tested on: A549; experiment: Cell cycle arrest in human A549 cells assessed as accumulation at G1 phase at 0.1 uM after 24 hrs; format: functional; in short: as §2
[20] = Cytotoxicity againat taxol-resistant human A549T12 cells after 72 hrs by MTT assay; format: functional, cell-based; settings: A549, 72 h
[21] = tested on: A549; experiment: Cell cycle arrest in human A549 cells assessed as accumulation at S phase at 0.1 uM after 24 hrs; format: functional; in short: as §2
[22] = tested on: A549; experiment: Resistance index, ratio of IC50 for A549 cells to IC50 for A549T12 cells; format: functional, Homo sapiens

Row | Structure (SMILES) | IC50 [1] | IC50 [2] | IC50 [3] | IC50 [4] | IC50 [5] | IC50 [6] | Activity [7] | IC50 [8] | IC50 [9] | Activity [10] | Activity [11] | IC50 [12] | Activity [13] | IC50 [14] | IC50 [15] | IC50 [16] | Activity [17] | Activity [18] | Activity [19] | IC50 [20] | further results
1 | CC[C@]1(O)C[C@H]2CN(CCc3c([nH]c4ccccc34)[C@@](C(=O)OC)(c3cc4c(cc3OC)N(C=O)[C@H]3[C@@](O)(C(=O)OC)[C@H](OC(C)=O)[C@]5(CC)C=CCN6CC[C@]43[C@@H]65)C2)C1 [VINCRISTINE] | 5 nM | 30 nM | 30 nM | 90 nM | 20 nM | 0.3 nM | 7.9% | 4 nM | 10 nM | 45.2% | 46.8% | 50 nM | 0.5% | 20 nM | 200 nM | – | – | – | – | – | –
2 | CCCCn1ccc2c3c(=O)cc(-c4ccccc4)[nH]c3ccc21 | 20 nM | 60 nM | 30 nM | 10 nM | 10 nM | 30 nM | 9.2% | 40 nM | 30 nM | 77.6% | 12.9% | 7 nM | 0.4% | 60 nM | 20 nM | 30 nM | 80.4% | 0.2% | 11.8% | 20 nM | Activity [21]: 7.7%
3 | CCCn1ccc2c3c(=O)cc(-c4ccccc4)[nH]c3ccc21 | 30 nM | 100 nM | 50 nM | 20 nM | 20 nM | 50 nM | 9.6% | 50 nM | 200 nM | 76.9% | 13.5% | 50 nM | 0.3% | 70 nM | 40 nM | 40 nM | 76.2% | 1.3% | 13.6% | 40 nM | Ratio IC50 [22]: 1.2; Activity [21]: 8.7%
4 | CC(=O)O[C@H]1C(=O)[C@@]2(C)[C@H]([C@H](OC(=O)c3ccccc3)[C@]3(O)C[C@H](OC(=O)[C@H](O)[C@@H](NC(=O)c4ccccc4)c4ccccc4)C(C)=C1C3(C)C)[C@]1(OC(C)=O)CO[C@@H]1C[C@@H]2O [PACLITAXEL] | 8 nM | 200 nM | – | 80 nM | 10 nM | 0.2 nM | – | 5 nM | 50 nM | – | – | 400 nM | – | 7 nM | 300 nM | 102 nM | – | – | – | 60 nM | –
5 | CCn1ccc2c3c(=O)cc(-c4ccccc4)[nH]c3ccc21 | 10 nM | 200 nM | 30 nM | 30 nM | 40 nM | 30 nM | 8.1% | 30 nM | 30 nM | 77.3% | 14.1% | 80 nM | 0.4% | 40 nM | 50 nM | 30 nM | 79.8% | 0.6% | 11.7% | 30 nM | Ratio IC50 [22]: 1; Activity [21]: 8.1%
6 | O=c1cc(-c2ccccc2)[nH]c2ccc3[nH]ccc3c12 | – | 2000 nM | – | – | – | – | – | – | – | – | – | 1000 nM | – | – | – | – | – | – | – | – | –
7 | O=c1cc(-c2ccccc2)[nH]c2ccc3c(ccn3CC3CC3)c12 | 20 nM | 20 nM | 20 nM | 10 nM | 10 nM | 30 nM | 8.6% | 20 nM | 60 nM | 74.6% | 16.3% | 100 nM | 0.3% | 40 nM | 20 nM | 20 nM | 75.7% | 0.4% | 16.5% | 20 nM | Ratio IC50 [22]: 1; Activity [21]: 7%
8 | Cn1ccc2c3c(=O)cc(-c4ccccc4)[nH]c3ccc21 | 100 nM | 800 nM | 300 nM | 90 nM | 700 nM | 300 nM | 9.2% | 100 nM | 300 nM | 74.9% | 15.6% | 100 nM | 0.3% | 400 nM | 1000 nM | 200 nM | 18.2% | 6.4% | 66.9% | 300 nM | Ratio IC50 [22]: 1; Activity [21]: 8.8%
9 | CCCCCn1ccc2c3c(=O)cc(-c4ccccc4)[nH]c3ccc21 | 20 nM | 20 nM | 40 nM | 20 nM | 20 nM | 70 nM | 8.8% | 40 nM | 200 nM | 75.5% | 15.5% | 5 nM | 0.4% | 80 nM | 30 nM | 40 nM | 79.6% | 1% | 12.4% | 50 nM | Ratio IC50 [22]: 0.8; Activity [21]: 7.2%
10 | CCN(CC)CCn1ccc2c3c(O)cc(-c4ccccc4)nc3ccc21 | – | 16000 nM | – | – | – | – | – | – | – | – | – | 10000 nM | – | – | – | – | – | – | – | – | –
11 | O=c1cc(-c2ccccc2)[nH]c2ccc3c(ccn3Cc3ccccc3)c12 | 100 nM | 100 nM | 100 nM | 400 nM | 500 nM | 300 nM | 9.4% | 80 nM | 400 nM | 75.8% | 14.6% | 500 nM | 0.5% | 300 nM | 700 nM | 200 nM | 10.4% | 1.1% | 78.9% | 100 nM | Ratio IC50 [22]: 1; Activity [21]: 9.7%
